Laboratory results taken from ChEMBL document CHEMBL1136809, “Synthesis and structure-affinity relationships of novel N-(1-ethyl-4-methylhexahydro-1,4-diazepin-6-yl)pyridine-3-carboxamides with potent serotonin 5-HT3 and dopamine D2 receptor antagonistic activity” (J Med Chem, 2003).

Legend:
[1] = biological target: T1, 5-hydroxytryptamine receptor 4 (Cavia porcellus, UniProt O70528); assay: Inhibition of [3H]GR-113808 binding to guinea pig striatum 5-hydroxytryptamine 4 receptor; assay type: tissue-based
T1 sequence (O70528 whole entry): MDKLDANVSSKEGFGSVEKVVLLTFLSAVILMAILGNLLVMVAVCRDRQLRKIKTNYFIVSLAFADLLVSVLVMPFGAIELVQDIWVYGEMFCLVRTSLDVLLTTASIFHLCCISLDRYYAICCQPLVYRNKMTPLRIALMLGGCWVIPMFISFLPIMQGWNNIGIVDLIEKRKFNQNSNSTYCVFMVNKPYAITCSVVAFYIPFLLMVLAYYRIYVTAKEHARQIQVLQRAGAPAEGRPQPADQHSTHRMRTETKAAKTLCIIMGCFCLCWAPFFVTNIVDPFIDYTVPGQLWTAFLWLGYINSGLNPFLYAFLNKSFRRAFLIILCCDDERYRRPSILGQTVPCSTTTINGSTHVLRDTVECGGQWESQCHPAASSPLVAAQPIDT

D(2) dopamine receptor [2] = biological target: T2, D(2) dopamine receptor (Rattus norvegicus, UniProt P61169); assay: Inhibition of the binding of radioligand [3H]spiperone to dopamine receptor D2 in rat brain synaptic membrane; assay type: cell membranes
T2 sequence (P61169 whole entry): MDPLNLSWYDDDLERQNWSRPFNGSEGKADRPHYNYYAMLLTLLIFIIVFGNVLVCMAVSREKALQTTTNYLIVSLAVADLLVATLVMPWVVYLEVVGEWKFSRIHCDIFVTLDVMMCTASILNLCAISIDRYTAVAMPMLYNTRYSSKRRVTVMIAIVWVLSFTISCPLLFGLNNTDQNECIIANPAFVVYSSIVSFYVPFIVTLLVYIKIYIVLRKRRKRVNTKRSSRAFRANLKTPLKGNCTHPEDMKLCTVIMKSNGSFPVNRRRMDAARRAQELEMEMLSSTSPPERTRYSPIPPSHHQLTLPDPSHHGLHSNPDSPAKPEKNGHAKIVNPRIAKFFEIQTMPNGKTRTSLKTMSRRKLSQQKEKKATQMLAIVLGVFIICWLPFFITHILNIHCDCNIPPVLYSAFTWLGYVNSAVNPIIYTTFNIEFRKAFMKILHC

[3] = biological target: T3, Serotonin 3 (5-HT3) receptor (Rattus norvegicus, UniProt P35563+Q9JJ16); assay: Concentration required to inhibit the binding of radioligand [3H]GR-65630 to serotonin 5-hydroxytryptamine-3 receptor (5-HT 3 receptor)in rat brain cortical membrane; assay type: tissue-based
T3 sequence (P35563 whole entry): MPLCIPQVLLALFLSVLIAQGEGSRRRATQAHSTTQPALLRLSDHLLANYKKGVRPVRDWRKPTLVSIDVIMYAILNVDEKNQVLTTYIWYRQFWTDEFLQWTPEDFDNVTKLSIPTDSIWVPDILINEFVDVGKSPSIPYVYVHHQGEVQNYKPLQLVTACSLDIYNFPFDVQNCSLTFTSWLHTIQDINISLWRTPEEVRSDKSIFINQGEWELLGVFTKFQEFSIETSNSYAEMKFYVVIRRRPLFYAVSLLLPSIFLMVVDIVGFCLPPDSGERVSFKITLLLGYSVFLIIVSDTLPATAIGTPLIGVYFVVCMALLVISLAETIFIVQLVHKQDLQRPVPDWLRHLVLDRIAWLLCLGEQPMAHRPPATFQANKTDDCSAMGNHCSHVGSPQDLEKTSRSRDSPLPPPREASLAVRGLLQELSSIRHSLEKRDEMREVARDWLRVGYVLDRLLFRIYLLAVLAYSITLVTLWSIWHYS
T3 sequence (Q9JJ16 whole entry): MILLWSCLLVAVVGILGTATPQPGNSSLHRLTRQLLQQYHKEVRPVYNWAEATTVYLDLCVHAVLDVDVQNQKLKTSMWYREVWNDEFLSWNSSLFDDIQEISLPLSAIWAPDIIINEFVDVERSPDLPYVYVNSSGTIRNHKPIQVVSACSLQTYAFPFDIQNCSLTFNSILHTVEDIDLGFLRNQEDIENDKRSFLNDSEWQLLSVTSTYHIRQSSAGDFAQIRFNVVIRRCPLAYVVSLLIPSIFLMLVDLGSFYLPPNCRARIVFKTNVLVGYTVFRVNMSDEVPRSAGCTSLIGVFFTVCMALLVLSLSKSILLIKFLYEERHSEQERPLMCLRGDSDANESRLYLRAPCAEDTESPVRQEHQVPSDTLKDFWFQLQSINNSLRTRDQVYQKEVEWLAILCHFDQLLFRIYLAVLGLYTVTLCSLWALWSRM

Canis familiaris [4] = assay: Effective dose for inhibition of apomorphine (0.3 mg/kg) induced emesis in dogs when 1 mg/kg of compound administered perorally; assay type: functional, Canis lupus familiaris; settings: route oral
Procedure, shortened: (§1)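 Male beagle dogs weighing 10–16 kg, in groups of three to six, were pretreated orally with test compound. Apomorphine hydrochloride (0.3 mg/kg) was injected subcutaneously 2 h later to elicit emesis.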

[5] = biological target: T3, Serotonin 3 (5-HT3) receptor; assay: Inhibition of [3H]GR-65630 binding to rat cortical membrane serotonin 5-hydroxytryptamine 3 receptor
Canis familiaris [6] = assay: Percent inhibition of apomorphine (0.3 mg/kg) induced emesis in dogs when 1 mg/kg of compound administered perorally; assay type: functional; settings: Canis lupus familiaris, route oral; procedure, shortened: as §1
D(3) dopamine receptor [7] = biological target: T4, D(3) dopamine receptor (Rattus norvegicus, UniProt P19020); assay: Concentration of compound required to inhibit the binding of radioligand [3H](R)-7-OH-DPAT to Dopamine receptor D3 in rat striatum; assay type: tissue-based
T4 sequence (P19020 whole entry): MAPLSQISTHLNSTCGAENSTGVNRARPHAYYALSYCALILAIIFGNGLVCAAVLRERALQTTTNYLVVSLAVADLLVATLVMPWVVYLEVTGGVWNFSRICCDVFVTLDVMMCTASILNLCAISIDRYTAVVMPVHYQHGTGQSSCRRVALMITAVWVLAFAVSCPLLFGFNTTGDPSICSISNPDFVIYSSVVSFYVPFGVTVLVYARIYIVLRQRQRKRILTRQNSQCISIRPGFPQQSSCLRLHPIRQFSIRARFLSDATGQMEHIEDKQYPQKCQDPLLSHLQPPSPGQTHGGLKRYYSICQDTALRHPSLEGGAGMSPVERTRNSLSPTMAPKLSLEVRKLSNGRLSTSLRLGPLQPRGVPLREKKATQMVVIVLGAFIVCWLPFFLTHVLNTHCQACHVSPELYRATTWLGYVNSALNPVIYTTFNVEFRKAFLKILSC

[8] = biological target: T1, 5-hydroxytryptamine receptor 4; assay: Concentration of compound required to inhibit the binding of radioligand [3H]GR-113808 to serotonin 5-hydroxytryptamine 4 receptor in guinea-pig striatum; assay type: tissue-based
[9] = biological target: T1, 5-hydroxytryptamine receptor 4; assay: Concentration of compound required to inhibit the binding of radioligand [3H]GR-113808 to 5-hydroxytryptamine 4 receptor in guinea-pig striatum; assay type: tissue-based
D(3) dopamine receptor [10] = biological target: T4, D(3) dopamine receptor; assay: Concentration of compound required to inhibit the binding of radioligand [3H](R)-7-OH-DPAT to Dopamine receptor D3 in rat striatum.
[11] = biological target: T1, 5-hydroxytryptamine receptor 4; assay: Concentration of compound required to inhibit the binding of radioligand [3H]GR-113808 to 5-hydroxytryptamine 4 receptor in guinea pig striatum; assay type: tissue-based
[12] = biological target: T3, Serotonin 3 (5-HT3) receptor; assay: Concentration of compound required to inhibit the binding of radioligand [3H]GR-65630 to 5-hydroxytryptamine 3 receptor in rat brain cortical membrane; assay type: cell membranes
Procedure, shortened: (§2)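 Displacement of [³H]GR65630 from rat cerebral cortex membranes, following an earlier [³H]quipazine binding protocol. IC50, the concentration giving 50% inhibition of specific binding, in nM by probit (linear regression) analysis. Values given as mean with 95% confidence limits.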

D(2) dopamine receptor [13] = biological target: T2, D(2) dopamine receptor; assay: Affinity of compound towards Dopamine receptor D2 in rat striatum using [3H]spiperone as radioligand; assay type: tissue-based
Procedure, shortened: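 Competition binding against [3H]spiperone in rat striatal (brain synaptic) membranes. IC50 is the concentration giving 50% inhibition of specific radioligand binding, in nM, derived by linear regression (Probit analysis). Reported as mean with 95% confidence limits.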

[14] = biological target: T3, Serotonin 3 (5-HT3) receptor; assay: Concentration of compound required to inhibit the binding of radioligand [3H]GR-65630 to serotonin 5-hydroxytryptamine 3 receptor in rat cortical membrane; assay type: cell membranes; procedure, shortened: as §2
D(2) dopamine receptor [15] = biological target: T2, D(2) dopamine receptor; assay: Concentration of compound required to inhibit the binding of radioligand [3H]-spiperone to Dopamine receptor D2 in rat striatum; assay type: tissue-based
Procedure, shortened: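 Competition binding against [³H]spiperone in rat striatum. IC50, the concentration inhibiting 50% of specific radioligand binding, in nM by probit (linear regression) analysis. Reported as mean with 95% confidence limits.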

D(2) dopamine receptor [16] = biological target: T2, D(2) dopamine receptor; assay: Affinity towards Dopamine receptor D2 in rat striatum using [3H]spiperone as radioligand; assay type: tissue-based
[17] = Canis lupus familiaris, read-out: ED50

| Compound | Ki [1] [nM] | IC50 (D(2) dopamine receptor [2]) [nM] | IC50 [3] [nM] | inhibition in vivo at 1 mg/kg (Canis familiaris [6]) [%] | further results |
| --- | --- | --- | --- | --- | --- |
| COc1cc(N)c(Cl)cc1C(=O)NC1CC2CCC(C1)N2C (stereo in doubt; 2) | > 1000 | – | – | – | – |
| COc1cc(N)c(Cl)cc1C(=O)NC1CCN(C)CC1 | 832 | – | – | – | – |
| CCN1CCN(C)C[C@@H](NC(=O)c2cc(Cl)c(OC)nc2NC)C1 | – | > 1000 | > 100 | – | – |
| CCN(CC)CCNC(=O)c1cc(Cl)c(N)cc1OC [METOCLOPRAMIDE] | 546 | – | 228 | 100 | ED50 (Canis familiaris [4]; [17]): 0.45 mg/kg; Ki [5]: 210 nM; IC50 (D(3) dopamine receptor [7]): 61.3 nM; IC50 [8]: 912 nM |
| COc1cc(N)c(Cl)cc1C(=O)N[C@@H]1CN2CCC1CC2 | 383 | – | – | – | – |
| CCN1CCN(CC)CC(NC(=O)c2cc(Cl)c(NC)nc2OC)C1 | – | 27.8 | 0.65 | 53 | – |
| CCN1CCN(C)C[C@H](NC(=O)c2cc(Br)c(NC)nc2OC)C1 | – | 122 | 1.28 | 47 | IC50 (D(3) dopamine receptor [7]): 14.3 nM; IC50 [9]: > 1000 nM |
| CCN1CCN(C)C[C@@H](NC(=O)c2cc(Cl)c(NC)cc2OC)C1 | – | – | – | 100 | ED50 (Canis familiaris [4]; [17]): 0.13 mg/kg; ED50 (Canis familiaris [4]; dose 1 mg/kg): 0.13 mg/kg; IC50 (D(3) dopamine receptor [10]): 15.1 nM; IC50 [11]: > 1000 nM |
| CCN1CCN(CC)CC(NC(=O)c2cc(Br)c(NC)nc2OC)C1 | – | 20.9 | 0.59 | 69 | – |
| CCN1CCN(C)CC(NC(=O)c2cnc(NC)nc2OC)C1 (stereo not drawn) | – | > 1000 | – | – | IC50 [12]: 157 nM |
| CCOc1nc(NC)c(Br)cc1C(=O)NC1CN(C)CCN(CC)C1 (stereo not drawn) | – | 86.4 | 1.48 | – | – |
| CCN1CCN(C)C[C@@H](NC(=O)c2cc(Cl)c(NC)nc2OC)C1 | – | – | – | 52 | – |
| CCN1CCN(C)CC(NC(=O)c2[nH]nc3ccccc23)C1 (stereo not drawn) | – | > 1000 | 6.56 | – | – |
| COc1cc(N)c(Cl)cc1C(=O)NC[C@@H]1CCN2CCC[C@@H]12 | 21 | – | – | – | Ki (D(2) dopamine receptor [13]): > 10000 nM |
| COc1cc(N)c(Cl)cc1C(=O)NC1CC2CCC(C1)N2Cc1ccccc1 (stereo not drawn) | 233 | – | – | – | – |
| CNc1nc(OC)c(C(=O)NC2CN(C)CCN(C)C2)cc1Cl | – | 137 | 1.3 | 20 | – |
| COc1cc(N)c(Cl)cc1C(=O)NC1CC2CCC(C1)N2C (stereo in doubt) | 48 | – | – | – | – |
| COc1cc(N)c(Cl)cc1C(=O)NC1CN(C)CCN(Cc2ccccc2)C1 (stereo not drawn) | – | – | – | – | IC50 [11]: > 1000 nM; IC50 [14]: 2.07 nM; IC50 (D(2) dopamine receptor [15]): > 1000 nM |

| Compound | Ki [1] [nM] | IC50 (D(2) dopamine receptor [2]) [nM] | IC50 [3] [nM] | inhibition in vivo at 1 mg/kg (Canis familiaris [6]) [%] | further results |
| --- | --- | --- | --- | --- | --- |
| CCN1CCN(C)CC(NC(=O)c2cc(Br)c(NC)nc2OC)C1 (stereo not drawn) | – | – | 0.97 | – | – |
| CCN1CCN(C)CC(NC(=O)c2cc(Br)c(N(C)C)nc2OC)C1 (stereo not drawn) | – | – | – | 83 | – |
| CCN1CCN(C)CC(NC(=O)c2cc(Cl)cc3c2OCC(=O)N3C)C1 (stereo not drawn) | – | > 1000 | 38.7 | – | – |
| CCOc1cc(N)c(Cl)cc1C(=O)NCC1CN(Cc2ccc(F)cc2)CCO1 (stereo not drawn) [MOSAPRIDE] | 69.9 | – | – | – | Ki (D(2) dopamine receptor [16]): > 10000 nM; Ki [5]: 1190 nM |
| CNc1nc(OC)c(C(=O)NC2CN(C)CCN(C3CC3)C2)cc1Br (stereo not drawn) | – | 47.1 | 0.76 | 14 | – |
| COc1cc(N)c(Cl)cc1C(=O)NCCN(C)Cc1ccccc1 | 867 | – | – | – | Ki (D(2) dopamine receptor [16]): 24.3 nM; Ki [5]: > 1000 nM |
| CCN1CCN(C)CC(NC(=O)c2cc(Cl)cn3ccnc23)C1 (stereo not drawn) | – | > 1000 | 148 | – | – |
| CCN1CCN(C2CC2)CC(NC(=O)c2cc(Br)c(NC)nc2OC)C1 (stereo not drawn) | – | 12.9 | 0.69 | 25 | – |
| Cc1nccn1CC1CCc2c(c3ccccc3n2C)C1=O (stereo not drawn) [ONDANSETRON] | – | > 1000 | – | – | – |
| CCOc1nc(NC)c(Cl)cc1C(=O)NC1CN(C)CCN(CC)C1 (stereo not drawn) | – | 42.9 | 0.55 | 40 | – |
| O=c1[nH]c2ccccc2n1CCCN1CCC(n2c(=O)[nH]c3cc(Cl)ccc32)CC1 [DOMPERIDONE] | – | – | – | – | IC50 [11]: > 1000 nM |
| CCN1CCN(C)C[C@@H](NC(=O)c2cc(Br)c(NC)nc2OC)C1 | – | 6.88 | 1.2 | 100 | ED50 (Canis familiaris [4]; [17]): 0.12 mg/kg; IC50 (D(3) dopamine receptor [7]): 1.13 nM; IC50 [8]: > 10000 nM |
| CCNc1nc(OC)c(C(=O)NC2CN(C)CCN(CC)C2)cc1Cl (stereo not drawn) | – | – | – | 42 | – |
| CCN1CCN(C)C[C@@H](NC(=O)c2cc(Cl)c(N)c3c2OCC3)C1 | – | 637 | 3.7 | – | – |
| COc1cc(N)c(Cl)cc1C(=O)NC1CCN(Cc2ccccc2)CC1 [CLEBOPRIDE] | 104 | – | – | – | – |
| CCN1CCN(C)CC(NC(=O)c2cc(Cl)cc3c2OCC3)C1 (stereo not drawn) | – | > 1000 | 29.9 | – | – |
| COc1cc(N)c(Cl)cc1C(=O)NC1CCN2CCCC1C2 (stereo not drawn) [RENZAPRIDE] | 40.4 | – | – | – | Ki (D(2) dopamine receptor [16]): > 10000 nM; Ki [5]: 5.3 nM |
